Among the data in ChEMBL document CHEMBL4196177, “Synthesis, Evaluation, and Structure-Activity Relationship Study of Lanosterol Derivatives To Reverse Mutant-Crystallin-Induced Protein Aggregation” (J Med Chem, 2018) are inhibition and Activity values, retold here.

Each structure is given as a SMILES string. The source made the active and inactive calls. The calls are words filed in the database; no cut-off is given here.

Common to all, as to type: cell-based
Data set [1] has as its system T1, Alpha-crystallin A chain (Homo sapiens), P02489 [Y118D].
T1 sequence (whole entry): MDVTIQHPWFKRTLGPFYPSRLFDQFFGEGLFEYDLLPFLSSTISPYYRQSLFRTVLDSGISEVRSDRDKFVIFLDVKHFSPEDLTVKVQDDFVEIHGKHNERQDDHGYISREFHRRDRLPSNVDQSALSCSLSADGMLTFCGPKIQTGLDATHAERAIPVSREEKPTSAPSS
Kind of data set: Inhibition of alpha-crystallin A Y118D mutant (unknown origin)-induced intracellular protein aggregation expressed in human HeLa cells or HLE-B3 cells at 4 uM incubated for 6 to 8 hrs by fluorescence microscopy relative to untreated control. The essentials:
(§1)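 Cells were transfected with mutant crystallin and incubated 16 h to overexpress it and form aggregates. Compounds were then added to the medium for 6~8 h. Aggregates were scored by fluorescence microscopy, and percent inhibition was calculated against DMSO-treated cells.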

The subject of data set [2] is T2, Gamma-crystallin C (Homo sapiens), P07315 [G129C].
T2 sequence (whole entry): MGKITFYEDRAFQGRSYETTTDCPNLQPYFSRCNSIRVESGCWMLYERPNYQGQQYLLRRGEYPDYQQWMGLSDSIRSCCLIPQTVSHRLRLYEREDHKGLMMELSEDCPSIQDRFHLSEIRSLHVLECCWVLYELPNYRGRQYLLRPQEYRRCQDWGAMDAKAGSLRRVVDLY
As to the kind of experiment: Inhibition of gamma-crystallin C G129C mutant (unknown origin)-induced intracellular protein aggregation expressed in human HeLa cells or HLE-B3 cells at 4 uM incubated for 6 to 8 hrs by fluorescence microscopy relative to untreated control. The essentials: as §1

Data set [3] has as its system T3, Gamma-crystallin D (Homo sapiens), P07320 [W43R].
T3 sequence (whole entry): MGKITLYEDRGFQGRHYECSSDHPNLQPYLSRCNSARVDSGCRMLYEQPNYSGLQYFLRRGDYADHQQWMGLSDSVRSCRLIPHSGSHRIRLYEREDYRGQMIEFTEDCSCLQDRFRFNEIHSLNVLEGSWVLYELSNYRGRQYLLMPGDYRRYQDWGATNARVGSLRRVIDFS
As to the kind of experiment: Inhibition of gamma-crystallin D W43R mutant (unknown origin)-induced intracellular protein aggregation expressed in human HeLa cells or HLE-B3 cells at 4 uM incubated for 6 to 8 hrs by fluorescence microscopy relative to untreated control. In outline: as §1

Data set [4] has as its system T4, Beta-crystallin B2 (Homo sapiens), P43320 [V187E].
T4 sequence (whole entry): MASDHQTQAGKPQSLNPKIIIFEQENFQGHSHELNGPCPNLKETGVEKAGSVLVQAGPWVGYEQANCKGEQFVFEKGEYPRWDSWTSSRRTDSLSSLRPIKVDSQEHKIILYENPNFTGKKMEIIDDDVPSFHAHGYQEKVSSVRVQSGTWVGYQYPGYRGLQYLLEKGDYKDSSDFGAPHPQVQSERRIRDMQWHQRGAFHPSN
Kind of data set: Inhibition of beta-crystallin B2 V187E mutant (unknown origin)-induced intracellular protein aggregation expressed in human HeLa cells or HLE-B3 cells at 4 uM incubated for 6 to 8 hrs by fluorescence microscopy relative to untreated control. The essentials:
as §1

The subject of the next data set is HeLa. Kind of data set: Toxicity in human HeLa cells transfected with peGFP-N1 assessed as reduction in cell viability of at 0.04 to 4 uM incubated for 12 hrs by CCK8 assay. On the technique in general: Tetrazolium dyes change colour on reduction, which living cells bring about.
Data set [5] can be described thus: Toxicity in human HLE-B3 cells transfected with peGFP-N1 assessed as reduction in cell viability of at 0.04 to 4 uM incubated for 12 hrs by CCK8 assay.
Data set [6] concerns T5, Alpha-crystallin B chain (Homo sapiens), P02511 [R120G].
T5 sequence (whole entry): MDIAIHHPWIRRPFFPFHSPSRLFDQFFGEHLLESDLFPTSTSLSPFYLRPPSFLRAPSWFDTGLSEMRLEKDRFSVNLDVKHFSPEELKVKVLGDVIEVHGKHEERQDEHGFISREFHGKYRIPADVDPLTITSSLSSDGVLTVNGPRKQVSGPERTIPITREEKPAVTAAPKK
Kind of data set: Inhibition of alpha-crystallin B R120G mutant (unknown origin)-induced cytotoxicity in human HeLa cells assessed as increase in cell viability at 0.04 to 4 uM incubated for 12 hrs by CCK8 assay.

The test system of data set [7] is T2, Gamma-crystallin C (Homo sapiens), P07315 [G129C]. As to the kind of experiment: Inhibition of gamma-crystallin C G129C mutant (unknown origin)-induced cytotoxicity in human HeLa cells assessed as increase in cell viability at 0.04 to 4 uM incubated for 12 hrs by CCK8 assay.
For data set [8], the system named is T5, Alpha-crystallin B chain (Homo sapiens), P02511 [R120G]. Kind of data set: Inhibition of alpha-crystallin B R120G mutant (unknown origin)-induced cytotoxicity in human HLE-B3 cells assessed as increase in cell viability at 0.04 to 4 uM incubated for 12 hrs by CCK8 assay.
The test system of data set [9] is T2, Gamma-crystallin C (Homo sapiens), P07315 [G129C]. Kind of data set: Inhibition of gamma-crystallin C G129C mutant (unknown origin)-induced cytotoxicity in human HLE-B3 cells assessed as increase in cell viability at 0.04 to 4 uM incubated for 12 hrs by CCK8 assay.
Data set [10] deals with T4, Beta-crystallin B2 (Homo sapiens), P43320 [V187E]. Kind of data set: Inhibition of beta-crystallin B2 V187E mutant (unknown origin)-induced cytotoxicity in human HLE-B3 cells assessed as increase in cell viability at 0.04 to 4 uM incubated for 12 hrs by CCK8 assay.
Data set [11] shares this test system. Kind of data set: Inhibition of beta-crystallin B2 V187E mutant (unknown origin)-induced cytotoxicity in human HeLa cells assessed as increase in cell viability at 0.04 to 4 uM incubated for 12 hrs by CCK8 assay.
The subject of data set [12] is T5, Alpha-crystallin B chain (Homo sapiens), P02511 [R120G]. Kind of data set: Inhibition of alpha-crystallin B R120G mutant (unknown origin)-induced intracellular protein aggregation expressed in human HeLa cells at 4 uM incubated for 6 to 8 hrs by fluorescence microscopy relative to untreated control. The essentials:
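Cells were transfected with mutant crystallin constructs using Lipofectamine 2000 and cultured for 16 h until the overexpressed mutants formed aggregates. Compounds were then added to the culture medium and incubated for 6~8 h. Aggregate dissolution was scored by fluorescence microscopy. For αB R120G, % inhibition at 0.4 and 4 µM was calculated against DMSO-treated cells; values are mean ± error.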

`CC(C)=CCC[C@@H](C)[C@H]1CC[C@@]2(C)C3=C(CC[C@]12C)[C@@]1(C)CC[C@H](O)C(C)(C)[C@@H]1CC3`: the inhibition result in data set [1], in data set [2], in data set [3] and in data set [4] was “Active” in each case.
For `C[C@H](CCCC(C)(C)O)[C@H]1CC[C@H]2[C@@H]3CC=C4C[C@@H](O)CC[C@]4(C)[C@H]3CC[C@]12C`, in [1], the inhibition entry is “Active”. Further, the Activity entry (in the data set on HeLa; in data set [5]) was “Toxic” throughout. Besides, the inhibition result in data set [6], in [7], in [8], in [9], in data set [10] and in data set [11] was “inactive” throughout.
For `O=C(O)COc1nn(Cc2ccccc2)c2ccccc12`, in data set [12], the inhibition entry was “inactive”.
On the same count and under the same terms, to `O=C(O)c1cc(O)c2c3nc4ccccc4oc-3cc(=O)c2n1` belongs “inactive”.
The same measure, in the same setting: to `O=C1O[C@H]([C@@H](O)CO)C([O-])=C1O.[Na+]` belongs “inactive”; to `N[C@@H](CCC(=O)N[C@@H](CS)C(=O)NCC(=O)O)C(=O)O`, “inactive”.
